By MIC is commonly meant the smallest concentration in the dilution series that meets the test's criterion for growth inhibition. Higher therefore signals a need for much substance.

The values below come from ChEMBL document CHEMBL1153764, “A facile one-pot green synthesis and antibacterial activity of 2-amino-4H-pyrans and 2-amino-5-oxo-5,6,7,8-tetrahydro-4H-chromenes” (2009).

Converted amounts (≈) assume the structure as drawn.

Holding throughout (assay type): functional
Assay [1] relates to Pseudomonas putida. As to the kind of experiment: Antibacterial activity against Pseudomonas putida MTCC 1072 after 12 to 16 hrs. In a few lines:
(§1)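 Tube broth dilution MIC. Tubes were inoculated with the bacterial strain and incubated 12–16 h. Growth was scored visually: a turbid tube means growth, a clear tube means no growth. MIC is the lowest concentration with no growth.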

The test system of assay [2] is Escherichia coli. Kind of assay: Antibacterial activity against Escherichia coli MTCC 41 after 12 to 16 hrs. A digest of the protocol: as §1
The subject of assay [3] is Escherichia coli. As to the kind of experiment: Antibacterial activity against Escherichia coli MTCC 41 at 128 ug/ml after 16 hrs by disc diffusion method. The following applies: MTCC 41, 16 h, read-out: IZ. In a few lines:
(§2)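 Disc diffusion zone-of-inhibition assay. The bacterial isolate was spread evenly over the surface of an agar plate. A filter disc loaded with a known amount of compound was placed on the surface, and the compound diffused into the surrounding agar. Plates were incubated 16 h until a bacterial lawn formed, and the zone of inhibition around the disc was then assessed.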
(A growth-free zone around the sample is the usual read-out of agar diffusion tests.)

In assay [4] the test system is Escherichia coli. Kind of assay: Antibacterial activity against Escherichia coli MTCC 41 at 64 ug/ml after 16 hrs by disc diffusion method. The following applies: MTCC 41, 16 h, read-out: IZ. A digest of the protocol: as §2
For assay [5], the system named is Staphylococcus aureus. As to the kind of experiment: Antibacterial activity against Staphylococcus aureus MTCC 1144 after 12 to 16 hrs. In a few lines:
as §1

Assay [6] relates to Staphylococcus aureus. Kind of assay: Antibacterial activity against Staphylococcus aureus MTCC 1144 at 128 ug/ml after 16 hrs by disc diffusion method. The settings on record: MTCC 1144, 16 h, read-out: IZ. In a few lines:
as §2

Assay [7] concerns Staphylococcus aureus. As to the kind of experiment: Antibacterial activity against Staphylococcus aureus MTCC 1144 at 64 ug/ml after 16 hrs by disc diffusion method. The settings on record: MTCC 1144, 16 h, read-out: IZ. A digest of the protocol: as §2
In assay [8] the test system is Pseudomonas putida. Kind of assay: Antibacterial activity against Pseudomonas putida MTCC 1072 at 128 ug/ml after 16 hrs by disc diffusion method. The following applies: MTCC 1072, 16 h, read-out: IZ. In a few lines: as §2
Assay [9] deals with Pseudomonas putida. Kind of assay: Antibacterial activity against Pseudomonas putida MTCC 1072 at 64 ug/ml after 16 hrs by disc diffusion method. The settings on record: MTCC 1072, 16 h, read-out: IZ. In a few lines:
as §2

`CCOC(=O)C1=C(C)OC(N)=C(C#N)C1c1ccc([N+](=O)[O-])cc1` (stereo not drawn): the minimum inhibitory concentration (MIC) in the assay with Pseudomonas putida [1], against Escherichia coli [2] and in the assay with Staphylococcus aureus [5] was over 128 µg/mL throughout. The zone of inhibition at 128 µg/mL in the assay on Escherichia coli [3], with Staphylococcus aureus [6] and in the assay with Pseudomonas putida [8] was under 1 mm each time. In addition, the zone of inhibition at 64 µg/mL with Escherichia coli [4], with Staphylococcus aureus [7] and in the assay on Pseudomonas putida [9] was under 1 mm in each case.

As to `CC1(C)CC(=O)C2=C(C1)OC(N)=C(C#N)C2c1ccc(Cl)cc1` (stereo not drawn), the MIC against Pseudomonas putida [1], with Escherichia coli [2] and with Staphylococcus aureus [5] was 128 µg/mL (≈ 389 µM) each time. The zone of inhibition at 128 µg/mL in the assay on Escherichia coli [3], with Staphylococcus aureus [6] and in the assay with Pseudomonas putida [8] was over 3 mm in each case. In addition, the zone of inhibition at 64 µg/mL in the assay on Escherichia coli [4], with Staphylococcus aureus [7] and in the assay with Pseudomonas putida [9] was over 2 mm each time.

As to `Cc1ccc(C2C(C#N)=C(N)OC3=C2C(=O)CC(C)(C)C3)cc1` (stereo not drawn), the MIC was 128 µg/mL (≈ 415 µM) in the assay on Pseudomonas putida [1], over 128 µg/mL against Escherichia coli [2] and over 128 µg/mL against Staphylococcus aureus [5]. Also, the zone of inhibition at 128 µg/mL in the assay on Escherichia coli [3] was over 2 mm; with Staphylococcus aureus [6], over 2 mm; with Pseudomonas putida [8], over 3 mm. For the same molecule, the zone of inhibition at 64 µg/mL in the assay on Escherichia coli [4], with Staphylococcus aureus [7] and with Pseudomonas putida [9] was over 2 mm throughout.

For `CC1(C)CC(=O)C2=C(C1)OC(N)=C(C#N)C2c1cccc(O)c1` (stereo not drawn), the MIC against Pseudomonas putida [1] is 64 µg/mL (≈ 206 µM); against Escherichia coli [2], 128 µg/mL (≈ 412 µM); against Staphylococcus aureus [5] it was over 128 µg/mL. In addition, the zone of inhibition at 128 µg/mL was over 3 mm with Escherichia coli [3], over 2 mm in the assay with Staphylococcus aureus [6] and over 3 mm in the assay with Pseudomonas putida [8]. The results for the zone of inhibition at 64 µg/mL with Escherichia coli [4], with Staphylococcus aureus [7] and in the assay on Pseudomonas putida [9] were over 2 mm, over 2 mm and over 3 mm, respectively.

As to `CC1(C)CC(=O)C2=C(C1)OC(N)=C(C#N)C2c1ccccc1` (stereo not drawn), the MIC in the assay with Pseudomonas putida [1], against Escherichia coli [2] and with Staphylococcus aureus [5] was over 128 µg/mL in each case. In addition, the figures for the zone of inhibition at 128 µg/mL in the assay on Escherichia coli [3], with Staphylococcus aureus [6] and with Pseudomonas putida [8] were over 2 mm, under 1 mm and over 2 mm, respectively. For the same molecule, the zone of inhibition at 64 µg/mL is under 1 mm in the assay on Escherichia coli [4], under 1 mm with Staphylococcus aureus [7] and over 2 mm with Pseudomonas putida [9].

With `COc1ccc(C2C(C#N)=C(N)OC3=C2C(=O)CC(C)(C)C3)cc1` (stereo not drawn), the MIC was 128 µg/mL (≈ 395 µM) in the assay on Pseudomonas putida [1], 64 µg/mL (≈ 197 µM) against Escherichia coli [2] and over 128 µg/mL against Staphylococcus aureus [5]. In addition, the results for the zone of inhibition at 128 µg/mL in the assay on Escherichia coli [3], in the assay with Staphylococcus aureus [6] and in the assay on Pseudomonas putida [8] were over 3 mm, over 2 mm and over 3 mm, respectively. In addition, the zone of inhibition at 64 µg/mL is over 3 mm in the assay with Escherichia coli [4], over 2 mm in the assay on Staphylococcus aureus [7] and over 2 mm in the assay on Pseudomonas putida [9].

As to `CC1(C)CC(=O)C2=C(C1)OC(N)=C(C#N)C2c1cccc([N+](=O)[O-])c1` (stereo not drawn), the MIC against Pseudomonas putida [1], against Escherichia coli [2] and with Staphylococcus aureus [5] was 128 µg/mL (≈ 377 µM) in each case. Further, the zone of inhibition at 128 µg/mL in the assay with Escherichia coli [3], in the assay with Staphylococcus aureus [6] and in the assay on Pseudomonas putida [8] was over 3 mm each time. Also, the zone of inhibition at 64 µg/mL in the assay with Escherichia coli [4] is under 1 mm; in the assay on Staphylococcus aureus [7], over 2 mm; in the assay on Pseudomonas putida [9] it was under 1 mm.

Regarding `CC1(C)CC(=O)C2=C(C1)OC(N)=C(C#N)C2c1ccc([N+](=O)[O-])cc1` (stereo not drawn), the minimal inhibitory concentration (MIC) worked out at 128 µg/mL (≈ 377 µM) against Pseudomonas putida [1], 64 µg/mL (≈ 189 µM) in the assay on Escherichia coli [2] and 64 µg/mL (≈ 189 µM) against Staphylococcus aureus [5]. Also, the zone of inhibition at 128 µg/mL with Escherichia coli [3], with Staphylococcus aureus [6] and in the assay with Pseudomonas putida [8] was over 3 mm in each case. Besides, the zone of inhibition at 64 µg/mL in the assay on Escherichia coli [4] was over 3 mm; in the assay on Staphylococcus aureus [7] it was over 3 mm; in the assay on Pseudomonas putida [9], under 1 mm.

As for `CCOC(=O)C1=C(C)OC(N)=C(C#N)C1c1cccc([N+](=O)[O-])c1` (stereo not drawn), the MIC in the assay with Pseudomonas putida [1], in the assay with Escherichia coli [2] and against Staphylococcus aureus [5] was over 128 µg/mL throughout. Besides, the zone of inhibition at 128 µg/mL in the assay on Escherichia coli [3], in the assay with Staphylococcus aureus [6] and with Pseudomonas putida [8] was under 1 mm each time. For the same molecule, the zone of inhibition at 64 µg/mL in the assay on Escherichia coli [4], in the assay with Staphylococcus aureus [7] and with Pseudomonas putida [9] was under 1 mm throughout.

`CCOC(=O)C1=C(C)OC(N)=C(C#N)C1c1ccccc1` (stereo not drawn): the MIC in the assay with Pseudomonas putida [1] worked out at 128 µg/mL (≈ 450 µM); against Escherichia coli [2] it was 64 µg/mL (≈ 225 µM); with Staphylococcus aureus [5], 128 µg/mL (≈ 450 µM). Moreover, the zone of inhibition at 128 µg/mL in the assay on Escherichia coli [3], in the assay on Staphylococcus aureus [6] and in the assay on Pseudomonas putida [8] was over 3 mm in each case. Also, the zone of inhibition at 64 µg/mL in the assay with Escherichia coli [4] was over 3 mm; in the assay on Staphylococcus aureus [7] it was under 1 mm; with Pseudomonas putida [9], under 1 mm.

On to `CCOC(=O)C1=C(C)OC(N)=C(C#N)C1c1cccc(Cl)c1` (stereo not drawn), for which the MIC against Pseudomonas putida [1], in the assay on Escherichia coli [2] and against Staphylococcus aureus [5] was 128 µg/mL (≈ 402 µM) throughout. Also, the zone of inhibition at 128 µg/mL in the assay on Escherichia coli [3], in the assay with Staphylococcus aureus [6] and in the assay on Pseudomonas putida [8] was over 3 mm throughout. Also, the zone of inhibition at 64 µg/mL in the assay on Escherichia coli [4], in the assay with Staphylococcus aureus [7] and in the assay with Pseudomonas putida [9] was under 1 mm in each case.

As to `CCOC(=O)C1=C(C)OC(N)=C(C#N)C1c1ccc(Cl)cc1` (stereo not drawn), the MIC in the assay on Pseudomonas putida [1], with Escherichia coli [2] and against Staphylococcus aureus [5] was over 128 µg/mL in each case. The zone of inhibition at 128 µg/mL with Escherichia coli [3], in the assay with Staphylococcus aureus [6] and in the assay with Pseudomonas putida [8] was under 1 mm throughout. The zone of inhibition at 64 µg/mL in the assay on Escherichia coli [4], with Staphylococcus aureus [7] and in the assay with Pseudomonas putida [9] was under 1 mm in each case.

For `CCOC(=O)C1=C(C)OC(N)=C(C#N)C1c1ccc(C)cc1` (stereo not drawn), the minimal inhibitory concentration (MIC) with Pseudomonas putida [1], in the assay with Escherichia coli [2] and in the assay on Staphylococcus aureus [5] was over 128 µg/mL each time. In addition, the zone of inhibition at 128 µg/mL in the assay on Escherichia coli [3], in the assay on Staphylococcus aureus [6] and in the assay on Pseudomonas putida [8] was under 1 mm in each case. Further, the zone of inhibition at 64 µg/mL in the assay on Escherichia coli [4], in the assay with Staphylococcus aureus [7] and in the assay with Pseudomonas putida [9] was under 1 mm each time.

In the case of `CCOC(=O)C1=C(C)OC(N)=C(C#N)C1c1cccc(O)c1` (stereo not drawn), the MIC against Pseudomonas putida [1] was 128 µg/mL (≈ 426 µM); in the assay with Escherichia coli [2], over 128 µg/mL; against Staphylococcus aureus [5], over 128 µg/mL. The figures for the zone of inhibition at 128 µg/mL with Escherichia coli [3], with Staphylococcus aureus [6] and in the assay with Pseudomonas putida [8] were under 1 mm, under 1 mm and over 3 mm, respectively. Also, the zone of inhibition at 64 µg/mL in the assay with Escherichia coli [4], in the assay with Staphylococcus aureus [7] and with Pseudomonas putida [9] was under 1 mm in each case.

Regarding `CCOC(=O)C1=C(C)OC(N)=C(C#N)C1c1ccc(OC)cc1` (stereo not drawn), the MIC against Pseudomonas putida [1], in the assay on Escherichia coli [2] and in the assay on Staphylococcus aureus [5] was 128 µg/mL (≈ 407 µM) each time. Also, the zone of inhibition at 128 µg/mL with Escherichia coli [3], with Staphylococcus aureus [6] and with Pseudomonas putida [8] was over 3 mm throughout. Moreover, the zone of inhibition at 64 µg/mL in the assay on Escherichia coli [4], with Staphylococcus aureus [7] and in the assay on Pseudomonas putida [9] was under 1 mm each time.

As to `CC1(C)S[C@@H]2[C@H](NC(=O)[C@H](N)c3ccccc3)C(=O)N2[C@H]1C(=O)O` [AMPICILLIN], the MIC was over 256 µg/mL in the assay on Pseudomonas putida [1] and 16 µg/mL (≈ 45.8 µM) with Escherichia coli [2]. Moreover, the zone of inhibition at 128 µg/mL was over 5 mm in the assay on Escherichia coli [3], over 5 mm in the assay on Staphylococcus aureus [6] and 0 mm in the assay on Pseudomonas putida [8]. Besides, the zone of inhibition at 64 µg/mL in the assay on Escherichia coli [4] was over 5 mm; in the assay with Staphylococcus aureus [7], over 5 mm; in the assay with Pseudomonas putida [9], 0 mm.
